Experiment [1] addresses T1, Tyrosine-protein phosphatase non-receptor type 2 (Homo sapiens, UniProt P17706).
T1 sequence (P17706 whole entry): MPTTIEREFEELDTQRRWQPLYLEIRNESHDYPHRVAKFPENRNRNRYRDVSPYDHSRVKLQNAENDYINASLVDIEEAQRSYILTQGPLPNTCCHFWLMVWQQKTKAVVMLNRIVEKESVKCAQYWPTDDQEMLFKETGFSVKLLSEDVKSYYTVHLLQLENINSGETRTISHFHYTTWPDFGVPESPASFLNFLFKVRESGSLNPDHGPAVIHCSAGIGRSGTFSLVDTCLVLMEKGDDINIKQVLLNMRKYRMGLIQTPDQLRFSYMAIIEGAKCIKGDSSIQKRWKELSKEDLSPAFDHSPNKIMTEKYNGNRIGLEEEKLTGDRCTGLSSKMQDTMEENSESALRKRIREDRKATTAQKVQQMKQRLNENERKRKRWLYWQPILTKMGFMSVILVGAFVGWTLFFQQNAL
The experiment can be described thus: Inhibition of human recombinant GST-tagged TCPTP (catalytic domain […] residues) expressed in Escherichia coli BL21 (DE3) using pNPP as substrate measured for 2 mins by colorimetric analysis.

For experiment [2], the target named is T2, M-phase inducer phosphatase 2 (Homo sapiens, UniProt P30305).
T2 sequence (P30305 whole entry): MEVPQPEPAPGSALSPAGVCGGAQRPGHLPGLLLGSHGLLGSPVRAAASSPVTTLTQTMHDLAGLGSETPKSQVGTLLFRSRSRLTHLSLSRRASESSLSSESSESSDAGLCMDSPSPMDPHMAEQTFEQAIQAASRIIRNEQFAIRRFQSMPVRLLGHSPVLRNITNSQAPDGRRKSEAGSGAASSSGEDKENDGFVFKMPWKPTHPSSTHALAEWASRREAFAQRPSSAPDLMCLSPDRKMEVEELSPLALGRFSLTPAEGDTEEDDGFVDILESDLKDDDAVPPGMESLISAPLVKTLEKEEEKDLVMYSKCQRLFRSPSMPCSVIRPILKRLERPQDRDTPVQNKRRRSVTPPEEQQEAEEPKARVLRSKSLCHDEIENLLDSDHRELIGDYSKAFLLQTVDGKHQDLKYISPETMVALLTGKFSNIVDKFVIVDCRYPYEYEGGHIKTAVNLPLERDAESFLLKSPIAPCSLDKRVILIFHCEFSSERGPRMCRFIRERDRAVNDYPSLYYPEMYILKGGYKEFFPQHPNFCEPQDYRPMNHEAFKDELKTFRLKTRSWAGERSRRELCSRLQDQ
Briefly: Inhibition of human recombinant GST-tagged CDC25B expressed in Escherichia coli BL21 (DE3) using pNPP as substrate measured for 2 mins by colorimetric analysis. In outline: (§1)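 pNPP hydrolysis assay. IC50 was derived by regression analysis and given as mean ± SD of three replications.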

The target in experiment [3] is Tyrosine-protein phosphatase non-receptor type 6 (Homo sapiens, UniProt P29350). Briefly: Inhibition of human recombinant GST-tagged SHP1 (catalytic domain 244 to 570 residues) expressed in Escherichia coli BL21 (DE3) using pNPP as substrate measured for 2 mins by colorimetric analysis. In outline:
as §1

Experiment [4] deals with Candida albicans. The experiment can be described thus: Antifungal activity against Candida albicans 7535 assessed as reduction in bacterial cell growth incubated for 24 hrs by ELISA. Format: functional. To be noted: Candida albicans, 7535, 24 h. The method in brief:
(§2)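 MIC determined by serial dilution in 96-well microtiter plates. Strains used were E. coli 1924 and P. aeruginosa 2742 (Gram-negative), S. mutans 3289 (Gram-positive) and the fungus C. albicans 7535. Gatifloxacin, moxifloxacin, norfloxacin and oxacillin served as antibacterial reference agents, and fluconazole as the antifungal reference.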
(ELISA stands for enzyme-linked immunosorbent assay.)

Experiment [5] has as its system Staphylococcus aureus. The experiment can be described thus: Antibacterial activity against Quinolone-resistant Staphylococcus aureus CCARM 3519 assessed as reduction in bacterial cell growth incubated for 24 hrs by ELISA. To be noted: CCARM 3519, 24 h. Type of experiment: functional. The method in brief: (§3)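 MICs determined by serial dilution in 96-well microtiter plates. The strain panel included Gram-positive S. aureus strains and multidrug-resistant clinical isolates. Gatifloxacin, moxifloxacin, norfloxacin and oxacillin served as antibacterial positive controls.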

Experiment [6] relates to Streptococcus mutans. Briefly: Antibacterial activity against Streptococcus mutans KCTC3289 assessed as reduction in bacterial cell growth incubated for 24 hrs by ELISA. Type of experiment: functional. To be noted: KCTC3289, 24 h. In outline: as §2
For experiment [7], the system named is Staphylococcus aureus. The experiment can be described thus: Antibacterial activity against Staphylococcus aureus KCTC503 assessed as reduction in bacterial cell growth incubated for 24 hrs by ELISA. Format: functional. To be noted: KCTC503, 24 h. The method in brief: as §3
The species named for experiment [8] is Homo sapiens. The experiment can be described thus: Selectivity ratio of IC50 for human recombinant GST-tagged TCPTP to IC50 for human recombinant GST-tagged PTP1B.
Experiment [9] deals with Staphylococcus aureus. Briefly: Antibacterial activity against Staphylococcus aureus RN4220 assessed as reduction in bacterial cell growth incubated for 24 hrs by ELISA. Format: functional. To be noted: RN4220, 24 h. In outline: as §3
Experiment [10] deals with T3, Tyrosine-protein phosphatase non-receptor type 11 (Homo sapiens, UniProt Q06124).
T3 sequence (Q06124 whole entry): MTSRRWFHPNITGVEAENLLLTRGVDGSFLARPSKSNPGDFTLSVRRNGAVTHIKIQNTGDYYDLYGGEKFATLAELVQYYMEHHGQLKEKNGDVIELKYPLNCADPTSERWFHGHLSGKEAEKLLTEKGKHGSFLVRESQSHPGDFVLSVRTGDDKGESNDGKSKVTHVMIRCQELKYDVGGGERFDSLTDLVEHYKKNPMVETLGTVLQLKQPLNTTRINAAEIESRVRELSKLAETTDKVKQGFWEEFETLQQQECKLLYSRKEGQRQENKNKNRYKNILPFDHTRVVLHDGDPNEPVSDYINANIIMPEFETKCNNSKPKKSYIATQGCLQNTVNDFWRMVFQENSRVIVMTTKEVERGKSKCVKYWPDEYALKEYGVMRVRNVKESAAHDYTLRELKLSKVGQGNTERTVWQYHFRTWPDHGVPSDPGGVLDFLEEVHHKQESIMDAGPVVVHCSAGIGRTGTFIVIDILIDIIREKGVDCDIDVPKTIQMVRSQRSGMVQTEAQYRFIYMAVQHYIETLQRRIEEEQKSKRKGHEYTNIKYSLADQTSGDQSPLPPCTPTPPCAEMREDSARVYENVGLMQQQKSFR
Briefly: Inhibition of human recombinant GST-tagged SHP2 (catalytic domain […] residues) expressed in Escherichia coli BL21 (DE3) using pNPP as substrate measured for 2 mins by colorimetric analysis. In outline:
as §1

The test system of experiment [11] is Escherichia coli. Briefly: Antibacterial activity against Escherichia coli 1924 assessed as reduction in bacterial cell growth incubated for 24 hrs by ELISA. To be noted: Escherichia coli, 1924, 24 h. Type of experiment: functional. In outline:
as §2

≈ marks a conversion by molar mass, not a printed value.

Chain of Tyrosine-protein phosphatase non-receptor type 6 (P29350 whole entry, the tested form may be a part): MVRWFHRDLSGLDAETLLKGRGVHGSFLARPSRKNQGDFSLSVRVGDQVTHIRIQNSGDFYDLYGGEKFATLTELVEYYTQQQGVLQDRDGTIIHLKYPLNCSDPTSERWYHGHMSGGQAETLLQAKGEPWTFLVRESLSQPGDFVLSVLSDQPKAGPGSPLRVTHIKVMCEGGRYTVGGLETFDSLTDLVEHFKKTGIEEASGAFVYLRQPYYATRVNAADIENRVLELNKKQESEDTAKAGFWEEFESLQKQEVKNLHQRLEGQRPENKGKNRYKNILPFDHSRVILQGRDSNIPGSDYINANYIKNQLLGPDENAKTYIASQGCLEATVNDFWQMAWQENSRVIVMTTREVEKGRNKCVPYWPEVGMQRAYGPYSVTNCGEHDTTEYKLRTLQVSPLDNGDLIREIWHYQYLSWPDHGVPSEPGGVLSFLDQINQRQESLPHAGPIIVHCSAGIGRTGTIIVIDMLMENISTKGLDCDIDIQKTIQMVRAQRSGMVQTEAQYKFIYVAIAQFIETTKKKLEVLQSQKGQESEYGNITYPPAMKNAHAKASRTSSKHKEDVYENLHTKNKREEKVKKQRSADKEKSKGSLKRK

As for `O=C(O)C(Cc1c[nH]c2ccccc12)N1C(=O)/C(=C/c2ccc3cc(OCc4ccc(Cl)cc4Cl)ccc3c2)SC1=S` (stereo not drawn), the IC50 (commonly the concentration at which inhibition is half-maximal) in [1] is 1830 nM; in experiment [2], 490 nM; in [3], 2950 nM; in [10] it was 6930 nM. For the same compound, the MIC (as a rule, the lowest concentration that inhibits growth of the organism) in experiment [4] is more than 64 µg/mL; in [5], 8 µg/mL (≈ 12.6 µM); in experiment [6] it was 4 µg/mL (≈ 6.31 µM); in experiment [7] it was 4 µg/mL (≈ 6.31 µM); in experiment [9] it was 2 µg/mL (≈ 3.16 µM); in [11], 8 µg/mL (≈ 12.6 µM). The Ratio IC50 in [8] was 2 to 3.
For `O=C(O)C(Cc1c[nH]c2ccccc12)N1C(=O)/C(=C/c2ccc3cc(OCc4ccc(Br)cc4)ccc3c2)SC1=S` (stereo not drawn), the IC50 is 780 nM in [1], 320 nM in [2], 1110 nM in experiment [3] and 3800 nM in [10]. Further, the MIC in [4] was more than 64 µg/mL; in experiment [5] it was 4 µg/mL (≈ 6.22 µM); in experiment [6], 8 µg/mL (≈ 12.4 µM); in experiment [7], 4 µg/mL (≈ 6.22 µM); in [9], 2 µg/mL (≈ 3.11 µM); in experiment [11], 8 µg/mL (≈ 12.4 µM). Besides, the Ratio IC50 in experiment [8] was in the range of 2 to 3.
With `Cc1ccc(COc2ccc3cc(/C=C4\SC(=S)N(C(Cc5c[nH]c6ccccc56)C(=O)O)C4=O)ccc3c2)cc1` (stereo not drawn), the 50% inhibitory concentration (IC50) amounted to 1690 nM in experiment [1], 830 nM in experiment [2], 3990 nM in experiment [3] and 5810 nM in [10]. Further, the MIC in experiment [4] is more than 64 µg/mL; in [5], 2 µg/mL (≈ 3.46 µM); in experiment [6], 2 µg/mL (≈ 3.46 µM); in experiment [7] it was 2 µg/mL (≈ 3.46 µM); in experiment [9], 2 µg/mL (≈ 3.46 µM); in experiment [11], 2 µg/mL (≈ 3.46 µM). Further, the Ratio IC50 in [8] lay within 2 to 3.

These data come from ChEMBL document CHEMBL4346701, “Synthesis and biological evaluation of tryptophan-derived rhodanine derivatives as PTP1B inhibitors and anti-bacterial agents” (Eur J Med Chem, 2019).
